The results in this text go back to ChEMBL document CHEMBL4196186, “Absolute Configurations and Bioactivities of Guaiane-Type Sesquiterpenoids Isolated from Pogostemon cablin” (J Nat Prod, 2018).

Experiment [1] deals with Thoracic aorta. Nature of the experiment: Vasorelaxant activity in Sprague-Dawley rat thoracic aortic ring assessed as inhibition of KCl-induced contraction at 50 uM. It is filed as functional, tissue-based. In a few lines: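 Rat aortic rings contracted with KCl; relaxation measured with test agent at a single concentration of 50 μM. Methoxyverapamil and phentolamine mesylate were the positive controls.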

The next experiment deals with A549. The experiment can be described thus: Cytotoxicity against human A549 cells after 48 hrs by MTT assay. Format: functional, cell-based. Particulars: A549, 48 h. (In general: Tetrazolium assays rely on reduction of a dye to a coloured formazan, in cell work by metabolically active cells.)
The test system of another experiment is MCF7. The experiment can be described thus: Cytotoxicity against human MCF7 cells after 48 hrs by MTT assay. Format: functional, cell-based. Particulars: MCF7, 48 h.
The next experiment relates to SGC-7901. Nature of the experiment: Cytotoxicity against human SGC7901 cells after 48 hrs by MTT assay. It is filed as functional, cell-based. Particulars: SGC-7901, 48 h.
Experiment [2] in a line: Cytotoxicity against human […] cells after 48 hrs by MTT assay. Format: functional, cell-based.
Experiment [3] deals with Staphylococcus aureus. Nature of the experiment: Antibacterial activity against methicillin-resistant Staphylococcus aureus ATCC 43300 after 24 hrs by double dilution method. Format: functional, organism-based.
The test system of experiment [4] is Staphylococcus aureus. Nature of the experiment: Antibacterial activity against Staphylococcus aureus ATCC 25923 after 24 hrs by double dilution method. It is filed as functional, organism-based.
Another experiment has as its system Escherichia coli. Nature of the experiment: Antibacterial activity against Escherichia coli ATCC 25922 after 24 hrs by double dilution method. Format: functional, organism-based.
Experiment [5] relates to PC-12. The experiment can be described thus: Neuroprotective activity against glutamate-induced cell damage in rat PC12 cells assessed as cell viability at 50 uM pretreated followed by glutamate challenge and measured after 24 hrs by MTT assay (reference value: 49.14 +/- 3.15%). It is filed as functional. Particulars: read-out: Activity.
For experiment [6], the system named is Thoracic aorta. The experiment can be described thus: Vasorelaxant activity in Sprague-Dawley rat thoracic aortic ring assessed as inhibition of KCl-induced contraction. It is filed as functional, tissue-based. In a few lines: (§1)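 Rat aortic rings precontracted with phenylephrine (PHE) or KCl; relaxation measured over a range of concentrations and EC50 derived. Positive controls were phentolamine mesylate and methoxyverapamil.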

For experiment [7], the system named is Thoracic aorta. The experiment can be described thus: Vasorelaxant activity in Sprague-Dawley rat thoracic aortic ring assessed as inhibition of phenylephrine-induced contraction. It is filed as functional, tissue-based. In a few lines:
as §1

For the next experiment, the system named is Candida albicans. Nature of the experiment: Antifungal activity against Candida albicans CMCC 98001 after 24 hrs by double dilution method. It is filed as functional. The note with it: CMCC 98001, 24 h.
Experiment [8] deals with PC-12. The experiment can be described thus: Neuroprotective activity against glutamate-induced cell damage in rat PC12 cells assessed as increase in cell viability at 10 uM pretreated followed by glutamate challenge and measured after 24 hrs by MTT assay. Format: functional, cell-based.

Values after ≈ are worked out from the molar mass of the structure shown. Active and inactive are the calls of the source. The rule behind the calls is not given here.

As a reminder, the IC50 is the concentration at which inhibition is half-maximal. A low value points to greater potency. Regarding `C=C(C)[C@@H]1CC[C@@](C)(O)C2=C[C@@H](O)[C@H](C)[C@@H]2C1`, the inhibition result in the experiment with Thoracic aorta [1] was “inactive”. Further, the IC50 (in the experiment with A549; in the experiment with MCF7; in the experiment with SGC-7901; in [2]) was > 50 µM throughout. For the same molecule, the result in the experiment with Staphylococcus aureus [3], in the experiment with Staphylococcus aureus [4] and in the experiment on Escherichia coli was inactive.
Consider `C=C(C)[C@@H]1CC[C@H](C)[C@]23CC[C@](C)(O)[C@@]2(C1)O3`, for which the inhibition result in the experiment with Thoracic aorta [1] is “inactive”. In addition, the viability at 50 µM in the experiment with PC-12 [5] worked out at 65.5%. Besides, the IC50 (in the experiment with A549; with MCF7; in the experiment with SGC-7901; in [2]) was > 50 µM throughout. Further, the outcome in the experiment with Staphylococcus aureus [3], in the experiment on Staphylococcus aureus [4] and with Escherichia coli was inactive.
Consider `C=C(C)[C@@H]1CC[C@H](C)[C@@H](CCC(C)=O)C(=O)C1`, for which, in the experiment on Thoracic aorta [1], the inhibition entry was “inactive”. Further, the viability at 50 µM in the experiment with PC-12 [5] was found to be 75.7%. The IC50 (with A549; with MCF7; in the experiment with SGC-7901; in [2]) was > 50 µM in each case. Further, the outcome with Staphylococcus aureus [3], in the experiment on Staphylococcus aureus [4] and with Escherichia coli was inactive.
Take `C=C(C)[C@@H]1CC[C@H](C)[C@H](CCC(C)=O)C(=O)C1`: in the experiment with Thoracic aorta [6], the inhibition entry is “Active”. In addition, in the experiment with PC-12 [5], the viability at 50 µM is 78.7%. Further, the IC50 (in the experiment on A549; in the experiment with MCF7; with SGC-7901; in experiment [2]) was > 50 µM in each case. In addition, the result in the experiment on Staphylococcus aureus [3], in the experiment on Staphylococcus aureus [4] and in the experiment with Escherichia coli was inactive.
What is called EC50 is the concentration needed to bring the measured effect to its halfway point. A word on the MIC: it is the lowest concentration that inhibits growth of the organism. Read a low MIC as a more susceptible organism. For the molecule `C=C(C)[C@@H]1CC[C@H](C)[C@@]23O[C@]2(C1)[C@@H](C)C[C@H]3O`, the concentration giving a half-maximal response (EC50) in the experiment with Thoracic aorta [7] was determined as 1.6 µM; with Thoracic aorta [6] it was 24.2 µM. In addition, the inhibition result in the experiment on Thoracic aorta [7] and in the experiment on Thoracic aorta [6] was “Dose-dependent effect” throughout. In the experiment with Candida albicans, this molecule had a minimal inhibitory concentration (MIC) of 300 µM (≈ 70.9 µg/mL). Further, the concentration for half-maximal inhibition (IC50) (in the experiment with A549; in the experiment with MCF7; with SGC-7901; in [2]) was > 50 µM in each case. The result in the experiment with Staphylococcus aureus [3], with Staphylococcus aureus [4] and in the experiment with Escherichia coli was inactive.
Turning to `C=C(C)[C@@H]1C[C@@H](O)C(=C)C2=CC[C@H](C)[C@@H]2C1`, the inhibition entry in the experiment on Thoracic aorta [1] is “inactive”. For the same molecule, the half-inhibitory concentration (IC50) (in the experiment with A549; in the experiment on MCF7; with SGC-7901; in [2]) was > 50 µM each time. The result in the experiment with Staphylococcus aureus [3], with Staphylococcus aureus [4] and in the experiment with Escherichia coli was inactive.
For the molecule `COCCOC(=O)C1=C(C)NC(C)=C(C(=O)OC(C)C)C1c1cccc([N+](=O)[O-])c1` (centres undefined), the outcome in the experiment with PC-12 [8] was Active.
`C=C(C)[C@@H]1CCC(C)=C2C(=O)C=C(C)[C@@H]2C1`: the inhibition result with Thoracic aorta [1] is “inactive”. Further, the IC50 (in the experiment with A549; with MCF7; in the experiment on SGC-7901; in experiment [2]) was > 50 µM throughout. Further, the outcome with Staphylococcus aureus [3], in the experiment with Staphylococcus aureus [4] and in the experiment with Escherichia coli was inactive.
With `C=C(C)[C@@H]1CCC(=C)[C@]2(O)[C@@H](O)C[C@H](C)[C@@H]2C1`, the concentration giving a half-maximal response (EC50) in the experiment with Thoracic aorta [7] stood at 5.4 µM. The inhibition result in the experiment on Thoracic aorta [7] and in the experiment with Thoracic aorta [6] was “Dose-dependent effect” throughout. The same molecule came in with a minimal inhibitory concentration (MIC) in the experiment on Candida albicans of 500 µM (≈ 118 µg/mL). Also, the 50% inhibitory concentration (IC50) (in the experiment with A549; in the experiment with MCF7; in the experiment with SGC-7901; in experiment [2]) was > 50 µM each time. Further, the result with Staphylococcus aureus [3], in the experiment with Staphylococcus aureus [4] and in the experiment with Escherichia coli was inactive.
As for `C=C(C)[C@@H]1CC[C@](C)(O)[C@@H]2CC[C@H](C)[C@]2(O)C1`, the inhibition entry in the experiment with Thoracic aorta [1] is “inactive”. Further, in the experiment with PC-12 [5], the viability at 50 µM was 66.1%. For the same molecule, the IC50 (with A549; in the experiment with MCF7; with SGC-7901; in experiment [2]) was > 50 µM in each case. The result with Staphylococcus aureus [3], in the experiment with Staphylococcus aureus [4] and in the experiment with Escherichia coli was inactive.
